B1: tRNA (parent)
chain: GUUCCGUUGGCGUAAUGGUAACGCGUCUCCCUCCUAAGGAGAAGACUGCGGGUUCGAGUCCCGUACGGAACG

Variants of: B1
Assay: yeast fitness, log relative to wild type (ln ratio); higher = fitter; tRNA-Arg(CCU), competitive growth, 37 C, 1 M NaCl
In short: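 A combinatorial tRNA-Arg(CCU) variant library was carried on a HIS3 centromeric plasmid in BY4742 lacking the chromosomal gene, from two independent transformations. Pools grew 4 generations in SC-HIS at 30 °C, then ~6.5 generations (~26.5 h) in SC-HIS 1M NaCl at 37 °C, with three outputs per input. Variants were counted by 125 bp paired-end Illumina sequencing. Fitness is ln of each genotype's generations (OD-scaled log2 output/input frequency, inverse-variance weighted across replicates) over the wild-type's.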

Variant	yeast fitness (ln)
GUUCCAUUGGCGUAAUGGUAACGCGUUUCCCUCCUAAGGAGACGACUGCGGGUUCGAGUCCCGUACGGAUCG [G6A C27U A43C A70U]	-0.263
GCUCCUUUGGCGUAAUGGUAACGCGUCUCCCUCCUAAGGAGACGACUGCGGGUUCGAGUCCCGUAUGGAUUG [U2C G6U A43C C66U A70U C71U]	-0.531
GUUCCUUUGGCGUAAUGGUAACGCGUUUCCCUCCUAAGGAGACGACUGCGGGUUCGAGUCCCGUAUGGAAUG [G6U C27U A43C C66U C71U]	-0.34
AUUCCAUUGGCGUAAUGGUAACGCGUUUCCCUCCUAAGGAGAAGAUUGCGGGUUCGAGUCCCGUAUGGGUUG [G1A G6A C27U C46U C66U A69G A70U C71U]	-0.436
ACUCCGUUGGCGUAAUGGUAACGCGUUUCCCUCCUAAGGAGAAGAUUGCGGGUUCGAGUCCCGUACGGAUCG [G1A U2C C27U C46U A70U]	-0.127
GUUCCAUUGGCGUAAUGGUAACGCGUCUCCCUCCUAAGGAGACGAUUGCGGGUUCGAGUCCCGUACGGAGUG [G6A A43C C46U A70G C71U]	-0.207
AUUCCGUUGGCGUAAUGGUAACGCGUCUCCCUCCUAAGGAGAAGAUUGCGGGUUCGAGUCCCGUACGGAUUG [G1A C46U A70U C71U]	-0.0276
GGUCCAUUGGCGUAAUGGUAACGCGUCUCCCUCCUAAGGAGACGAUUGCGGGUUCGAGUCCCGUACGGGGUG [U2G G6A A43C C46U A69G A70G C71U]	-0.226
GGUCCGUUGGCGUAAUGGUAACGCGUUUCCCUCCUAAGGAGACGACUGCGGGUUCGAGUCCCGUAUGGGUCG [U2G C27U A43C C66U A69G A70U]	-0.346
AGUCCUUUGGCGUAAUGGUAACGCGUUUCCCUCCUAAGGAGAAGAUUGCGGGUUCGAGUCCCGUACGGAAUG [G1A U2G G6U C27U C46U C71U]	-0.259
GUUCCAUUGGCGUAAUGGUAACGCGUCUCCCUCCUAAGGAGACGACUGCGGGUUCGAGUCCCGUAAGGAGCG [G6A A43C C66A A70G]	-0.154
ACUCCAUUGGCGUAAUGGUAACGCGUCUCCCUCCUAAGGAGACGACUGCGGGUUCGAGUCCCGUACGGAGUG [G1A U2C G6A A43C A70G C71U]	-0.13
GUUCCUUUGGCGUAAUGGUAACGCGUCUCCCUCCUAAGGAGACGACUGCGGGUUCGAGUCCCGUACGGAUCG [G6U A43C A70U]	-0.164
GGUCCAUUGGCGUAAUGGUAACGCGUUUCCCUCCUAAGGAGACGACUGCGGGUUCGAGUCCCGUAAGGGUUG [U2G G6A C27U A43C C66A A69G A70U C71U]	-0.548
AGUCCGUUGGCGUAAUGGUAACGCGUCUCCCUCCUAAGGAGACGACUGCGGGUUCGAGUCCCGUACGGAGUG [G1A U2G A43C A70G C71U]	-0.207
ACUCCGUUGGCGUAAUGGUAACGCGUCUCCCUCCUAAGGAGACGAUUGCGGGUUCGAGUCCCGUAUGGAUUG [G1A U2C A43C C46U C66U A70U C71U]	-0.202
GUUCCUUUGGCGUAAUGGUAACGCGUUUCCCUCCUAAGGAGACGAUUGCGGGUUCGAGUCCCGUACGGGUUG [G6U C27U A43C C46U A69G A70U C71U]	-0.45
GCUCCUUUGGCGUAAUGGUAACGCGUCUCCCUCCUAAGGAGACGACUGCGGGUUCGAGUCCCGUAUGGGUCG [U2C G6U A43C C66U A69G A70U]	-0.231
GUUCCGUUGGCGUAAUGGUAACGCGUUUCCCUCCUAAGGAGACGAUUGCGGGUUCGAGUCCCGUAAGGAUUG [C27U A43C C46U C66A A70U C71U]	-0.301

Variant	yeast fitness (ln)
GCUCCGUUGGCGUAAUGGUAACGCGUCUCCCUCCUAAGGAGACGACUGCGGGUUCGAGUCCCGUAAGGAGCG [U2C A43C C66A A70G]	-0.0552
AGUCCGUUGGCGUAAUGGUAACGCGUCUCCCUCCUAAGGAGACGACUGCGGGUUCGAGUCCCGUACGGGGUG [G1A U2G A43C A69G A70G C71U]	-0.202
GCUCCUUUGGCGUAAUGGUAACGCGUUUCCCUCCUAAGGAGACGACUGCGGGUUCGAGUCCCGUAUGGGUUG [U2C G6U C27U A43C C66U A69G A70U C71U]	-0.419
ACUCCUUUGGCGUAAUGGUAACGCGUCUCCCUCCUAAGGAGAAGAUUGCGGGUUCGAGUCCCGUAAGGGGCG [G1A U2C G6U C46U C66A A69G A70G]	-0.139
AGUCCGUUGGCGUAAUGGUAACGCGUUUCCCUCCUAAGGAGAAGACUGCGGGUUCGAGUCCCGUAUGGAGCG [G1A U2G C27U C66U A70G]	-0.194
GGUCCGUUGGCGUAAUGGUAACGCGUCUCCCUCCUAAGGAGAAGACUGCGGGUUCGAGUCCCGUACGGAAUG [U2G C71U]	-0.0549
AGUCCAUUGGCGUAAUGGUAACGCGUCUCCCUCCUAAGGAGAAGACUGCGGGUUCGAGUCCCGUAUGGAUCG [G1A U2G G6A C66U A70U]	-0.319
AUUCCGUUGGCGUAAUGGUAACGCGUUUCCCUCCUAAGGAGACGAUUGCGGGUUCGAGUCCCGUAAGGAGUG [G1A C27U A43C C46U C66A A70G C71U]	-0.211
GCUCCGUUGGCGUAAUGGUAACGCGUCUCCCUCCUAAGGAGAAGAUUGCGGGUUCGAGUCCCGUACGGGUUG [U2C C46U A69G A70U C71U]	-0.169
GUUCCAUUGGCGUAAUGGUAACGCGUCUCCCUCCUAAGGAGACGACUGCGGGUUCGAGUCCCGUAUGGAAUG [G6A A43C C66U C71U]	-0.335
GCUCCAUUGGCGUAAUGGUAACGCGUCUCCCUCCUAAGGAGAAGACUGCGGGUUCGAGUCCCGUAUGGAGUG [U2C G6A C66U A70G C71U]	-0.0109
GUUCCGUUGGCGUAAUGGUAACGCGUUUCCCUCCUAAGGAGACGAUUGCGGGUUCGAGUCCCGUACGGGGCG [C27U A43C C46U A69G A70G]	-0.0876
GGUCCAUUGGCGUAAUGGUAACGCGUUUCCCUCCUAAGGAGAAGAUUGCGGGUUCGAGUCCCGUAAGGAGCG [U2G G6A C27U C46U C66A A70G]	-0.16
ACUCCUUUGGCGUAAUGGUAACGCGUUUCCCUCCUAAGGAGACGAUUGCGGGUUCGAGUCCCGUAAGGAGUG [G1A U2C G6U C27U A43C C46U C66A A70G C71U]	-0.0221
GCUCCGUUGGCGUAAUGGUAACGCGUUUCCCUCCUAAGGAGACGACUGCGGGUUCGAGUCCCGUAAGGAUUG [U2C C27U A43C C66A A70U C71U]	-0.319
AGUCCGUUGGCGUAAUGGUAACGCGUUUCCCUCCUAAGGAGACGAUUGCGGGUUCGAGUCCCGUAUGGGGCG [G1A U2G C27U A43C C46U C66U A69G A70G]	-0.282
GGUCCGUUGGCGUAAUGGUAACGCGUCUCCCUCCUAAGGAGAAGACUGCGGGUUCGAGUCCCGUAUGGGAUG [U2G C66U A69G C71U]	-0.213
GUUCCUUUGGCGUAAUGGUAACGCGUCUCCCUCCUAAGGAGAAGACUGCGGGUUCGAGUCCCGUAUGGAUCG [G6U C66U A70U]	-0.122

Source: the RNAGym collection of RNA variant scans (doi:10.1038/s41586-018-0170-7)
